According to ChEMBL document CHEMBL4024770, “Augmentation of Anticancer Drug Efficacy in Murine Hepatocellular Carcinoma Cells by a Peripherally Acting Competitive N-Methyl-d-aspartate (NMDA) Receptor Antagonist” (J Med Chem, 2017):
Activity calls are given as the source filed them. The rule behind the calls is not given here.

Key:
[1] = target: Glutamate NMDA receptor; Grin1/Grin2c (Rattus norvegicus, UniProt P35439+Q00961); test: Antagonist activity at recombinant rat GluN1a/GluN2C expressed in Xenopus laevis oocytes assessed as inhibition of glycine/glutamate-mediated current responses by two-electrode voltage clamp method; format: cell-based
Glutamate NMDA receptor; Grin1/Grin2c, sequence (Q00961 whole entry, other chains not shown): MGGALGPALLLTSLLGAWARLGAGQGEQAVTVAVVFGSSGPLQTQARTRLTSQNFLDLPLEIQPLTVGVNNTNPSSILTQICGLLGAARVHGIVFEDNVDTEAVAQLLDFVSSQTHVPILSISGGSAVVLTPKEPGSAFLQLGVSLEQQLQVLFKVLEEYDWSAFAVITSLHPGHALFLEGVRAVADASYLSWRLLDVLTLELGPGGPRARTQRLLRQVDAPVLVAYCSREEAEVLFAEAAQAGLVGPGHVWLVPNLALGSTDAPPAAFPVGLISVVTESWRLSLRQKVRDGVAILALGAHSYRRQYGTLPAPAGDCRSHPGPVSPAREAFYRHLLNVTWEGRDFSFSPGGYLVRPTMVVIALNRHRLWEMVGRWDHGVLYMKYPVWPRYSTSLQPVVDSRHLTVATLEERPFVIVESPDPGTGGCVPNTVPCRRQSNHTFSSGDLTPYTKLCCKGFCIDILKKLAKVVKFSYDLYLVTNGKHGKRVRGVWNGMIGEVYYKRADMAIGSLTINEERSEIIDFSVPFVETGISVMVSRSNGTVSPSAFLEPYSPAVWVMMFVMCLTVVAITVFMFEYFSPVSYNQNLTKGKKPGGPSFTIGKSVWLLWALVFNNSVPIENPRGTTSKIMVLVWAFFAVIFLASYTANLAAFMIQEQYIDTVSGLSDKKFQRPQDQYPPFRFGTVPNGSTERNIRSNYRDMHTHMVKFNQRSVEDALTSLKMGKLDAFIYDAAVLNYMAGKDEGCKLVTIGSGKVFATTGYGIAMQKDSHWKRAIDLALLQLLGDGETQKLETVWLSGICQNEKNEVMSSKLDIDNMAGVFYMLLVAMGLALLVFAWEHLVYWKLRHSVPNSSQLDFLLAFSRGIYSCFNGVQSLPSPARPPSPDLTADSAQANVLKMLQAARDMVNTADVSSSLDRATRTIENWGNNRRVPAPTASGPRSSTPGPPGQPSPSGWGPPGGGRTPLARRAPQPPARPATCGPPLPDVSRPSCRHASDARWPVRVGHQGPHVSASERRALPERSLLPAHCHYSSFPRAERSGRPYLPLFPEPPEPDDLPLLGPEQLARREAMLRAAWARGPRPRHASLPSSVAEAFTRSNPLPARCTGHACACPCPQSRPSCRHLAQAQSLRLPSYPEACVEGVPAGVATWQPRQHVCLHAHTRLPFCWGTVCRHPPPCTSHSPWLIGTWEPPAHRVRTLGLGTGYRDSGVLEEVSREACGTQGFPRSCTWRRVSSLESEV
Method in brief: (§1)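 Xenopus oocytes were injected with rat GluN1 and GluN2A–D cRNA (1:2) and recorded 2–6 days later by TEVC at room temperature, −40 mV, in Ba2+-containing recording solution, pH 7.4. Currents were evoked by 100 μM glycine plus glutamate at 2–3× EC50: 10 μM for GluN2A, 3 μM for GluN2B and GluN2C, 1 μM for GluN2D. IC50 from Hill fits per oocyte; Ki estimated.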

[2] = tested on: Brain; test: Drug uptake in mouse brain at 100 uM administered via perfusion; conditions: in vivo, other
[3] = tested on: Plasma; test: Cmax in mouse plasma at 10 mg/kg, ip administered as bolus dose by LC-MS/MS analysis; format: ADME, organism-based; design: dose 10 mg/kg, route intraperitoneal; conditions: in vivo
Method in brief: (§2)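 Adult male mice (25 ± 5 g) given a single 10 mg/kg i.p. bolus, prepared as a 5.0 mM solution in 0.9% NaCl. Animals were decapitated at five time points between 10 and 240 min. Plasma was precipitated with acetonitrile containing internal standard. Brain and liver were homogenized in water (1:3) and precipitated the same way. Analysis by LC-MS/MS, with AUC0–240, Cmax, tmax, t½β and liver/plasma ratio derived from the concentration-time data.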

[4] = organism: Mus musculus; test: Antagonist activity at NMDA receptor in Nras driven p53 deficient mouse HCC cell membranes assessed as potentiation of 5 uM sorafenib-mediated antiproliferative activity by measuring cell viability at 100 uM after 72 hrs by resazurin assay (reference value: […] +/- […]%)
[5] = organism: Mus musculus; test: Antagonist activity at NMDA receptor in Nras driven p53 deficient mouse HCC cell membranes assessed as Abcc4 protein expression levels at 10 uM by […] analysis relative to control; design: scale not given: the % may be the effect or the level left
Method in brief: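 Mouse Nras-driven p53−/− HCC cells in DMEM with 10% FBS, exposed 48 h with or without 10 μM antagonist, washed, pelleted and snap-frozen. Crude membrane fraction isolated. 50 μg protein reduced, alkylated, precipitated, then Lys-C digested (3 h, rt) and trypsin digested (1:100, 37°C, 16 h). One unique peptide per transporter quantified by multiplexed SRM/MRM LC-MS/MS against stable isotope-labelled standards. Unpaired two-tailed t-test versus control, n=4.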

[6] = tested on: Mus musculus; test: Toxicity in mouse assessed as behavioral changes at 10 mg/kg, ip administered as bolus dose; format: organism-based; conditions: in vivo
[7] = target: Glutamate NMDA receptor; Grin1/Grin2a (Rattus norvegicus, UniProt P35439+Q00959); test: Antagonist activity at recombinant rat GluN1a/GluN2A expressed in Xenopus laevis oocytes assessed as inhibition of glycine/glutamate-mediated current responses by two-electrode voltage clamp method; format: cell-based; method in brief: as §1
Glutamate NMDA receptor; Grin1/Grin2a, sequence (Q00959 whole entry, other chains not shown): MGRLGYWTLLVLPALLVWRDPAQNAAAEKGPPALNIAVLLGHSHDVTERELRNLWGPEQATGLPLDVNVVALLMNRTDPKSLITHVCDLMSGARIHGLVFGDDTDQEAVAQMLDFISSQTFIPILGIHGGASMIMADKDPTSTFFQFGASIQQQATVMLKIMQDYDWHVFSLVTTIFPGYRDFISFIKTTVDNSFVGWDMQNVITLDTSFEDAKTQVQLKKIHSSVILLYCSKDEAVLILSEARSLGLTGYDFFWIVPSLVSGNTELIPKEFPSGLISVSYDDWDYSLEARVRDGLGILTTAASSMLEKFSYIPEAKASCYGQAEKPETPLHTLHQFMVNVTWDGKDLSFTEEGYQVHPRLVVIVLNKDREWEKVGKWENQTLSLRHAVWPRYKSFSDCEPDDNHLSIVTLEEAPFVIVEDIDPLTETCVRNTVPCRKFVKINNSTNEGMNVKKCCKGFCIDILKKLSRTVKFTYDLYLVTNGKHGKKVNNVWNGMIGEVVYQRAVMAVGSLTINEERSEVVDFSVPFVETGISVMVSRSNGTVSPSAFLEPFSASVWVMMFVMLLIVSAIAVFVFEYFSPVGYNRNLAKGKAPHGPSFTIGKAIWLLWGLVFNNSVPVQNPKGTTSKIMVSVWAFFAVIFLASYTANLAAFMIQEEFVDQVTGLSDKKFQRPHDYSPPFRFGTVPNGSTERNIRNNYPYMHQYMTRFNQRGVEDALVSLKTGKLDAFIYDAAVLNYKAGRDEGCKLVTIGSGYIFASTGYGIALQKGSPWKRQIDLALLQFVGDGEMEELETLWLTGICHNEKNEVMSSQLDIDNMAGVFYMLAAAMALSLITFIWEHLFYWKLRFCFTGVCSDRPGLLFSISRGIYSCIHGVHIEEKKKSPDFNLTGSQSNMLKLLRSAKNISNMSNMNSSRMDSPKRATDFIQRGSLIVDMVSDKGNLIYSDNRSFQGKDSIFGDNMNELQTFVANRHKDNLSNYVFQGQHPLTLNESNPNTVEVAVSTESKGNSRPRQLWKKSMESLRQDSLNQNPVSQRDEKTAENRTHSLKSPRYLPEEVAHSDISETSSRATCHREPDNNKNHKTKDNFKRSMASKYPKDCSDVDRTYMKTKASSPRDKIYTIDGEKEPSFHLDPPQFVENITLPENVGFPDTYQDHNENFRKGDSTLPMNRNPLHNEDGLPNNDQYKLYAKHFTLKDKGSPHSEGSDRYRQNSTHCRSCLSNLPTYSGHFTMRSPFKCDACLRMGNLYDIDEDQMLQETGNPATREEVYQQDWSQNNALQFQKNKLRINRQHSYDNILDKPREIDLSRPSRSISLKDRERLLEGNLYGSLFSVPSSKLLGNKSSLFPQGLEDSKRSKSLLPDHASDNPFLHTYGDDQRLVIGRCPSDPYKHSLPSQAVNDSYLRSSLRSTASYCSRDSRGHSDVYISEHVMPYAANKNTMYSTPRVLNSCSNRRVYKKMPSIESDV

[8] = target: Glutamate NMDA receptor; Grin1/Grin2b (Rattus norvegicus, UniProt P35439+Q00960); test: Antagonist activity at recombinant rat GluN1a/GluN2B expressed in Xenopus laevis oocytes assessed as inhibition of glycine/glutamate-mediated current responses by two-electrode voltage clamp method; format: cell-based; method in brief: as §1
Glutamate NMDA receptor; Grin1/Grin2b, sequence (Q00960 whole entry, other chains not shown): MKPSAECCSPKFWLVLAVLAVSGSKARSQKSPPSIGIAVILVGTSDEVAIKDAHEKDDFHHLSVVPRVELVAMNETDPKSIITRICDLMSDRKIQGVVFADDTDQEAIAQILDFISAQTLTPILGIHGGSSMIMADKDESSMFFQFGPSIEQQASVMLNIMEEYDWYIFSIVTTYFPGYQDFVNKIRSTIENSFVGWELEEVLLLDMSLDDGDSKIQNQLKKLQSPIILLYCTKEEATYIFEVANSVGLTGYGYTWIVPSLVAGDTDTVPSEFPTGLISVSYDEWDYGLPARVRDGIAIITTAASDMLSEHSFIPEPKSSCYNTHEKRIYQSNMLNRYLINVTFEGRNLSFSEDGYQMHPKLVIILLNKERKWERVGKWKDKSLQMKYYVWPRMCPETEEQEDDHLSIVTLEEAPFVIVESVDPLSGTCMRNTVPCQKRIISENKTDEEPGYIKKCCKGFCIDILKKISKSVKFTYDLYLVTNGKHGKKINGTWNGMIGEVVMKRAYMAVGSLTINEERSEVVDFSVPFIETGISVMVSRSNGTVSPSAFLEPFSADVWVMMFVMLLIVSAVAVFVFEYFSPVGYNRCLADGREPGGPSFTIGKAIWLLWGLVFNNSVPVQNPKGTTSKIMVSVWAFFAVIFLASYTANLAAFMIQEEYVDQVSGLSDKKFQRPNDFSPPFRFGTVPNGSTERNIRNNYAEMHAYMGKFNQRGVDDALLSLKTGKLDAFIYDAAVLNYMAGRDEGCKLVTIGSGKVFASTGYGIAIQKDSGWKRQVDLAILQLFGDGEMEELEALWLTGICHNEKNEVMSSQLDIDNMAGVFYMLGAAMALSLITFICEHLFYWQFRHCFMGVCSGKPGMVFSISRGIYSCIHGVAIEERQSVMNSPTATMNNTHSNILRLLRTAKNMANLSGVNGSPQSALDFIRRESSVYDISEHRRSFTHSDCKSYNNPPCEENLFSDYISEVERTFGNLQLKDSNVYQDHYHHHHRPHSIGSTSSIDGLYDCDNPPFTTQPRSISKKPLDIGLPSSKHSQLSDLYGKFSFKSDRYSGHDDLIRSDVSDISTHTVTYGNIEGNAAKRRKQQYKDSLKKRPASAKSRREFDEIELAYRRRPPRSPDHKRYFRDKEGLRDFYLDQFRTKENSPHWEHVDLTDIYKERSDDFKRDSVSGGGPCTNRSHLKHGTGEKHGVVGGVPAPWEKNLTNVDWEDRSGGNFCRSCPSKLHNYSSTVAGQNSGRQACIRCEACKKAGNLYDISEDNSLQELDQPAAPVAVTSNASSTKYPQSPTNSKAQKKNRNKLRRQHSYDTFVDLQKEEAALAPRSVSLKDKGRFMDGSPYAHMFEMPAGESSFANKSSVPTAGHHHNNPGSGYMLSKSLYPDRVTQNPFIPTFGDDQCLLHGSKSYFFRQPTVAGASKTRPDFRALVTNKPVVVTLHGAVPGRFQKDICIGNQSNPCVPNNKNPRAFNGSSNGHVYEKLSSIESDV

[9] = tested on: Brain; test: Drug uptake in mouse brain at 10 mg/kg, ip administered as bolus dose measured at 60 mins by LC-MS/MS analysis; format: ADME, organism-based; conditions: in vivo, 1 h; method in brief: as §2
[10] = tested on: Brain; test: Tmax in mouse brain at 10 mg/kg, ip administered as bolus dose by LC-MS/MS analysis; format: ADME, organism-based; conditions: in vivo; method in brief: as §2
[11] = organism: Mus musculus; test: Antagonist activity at NMDA receptor in Nras driven p53 deficient mouse HCC cell membranes assessed as PGE2 levels at 100 uM after 24 hrs by LC-MS/MS method relative to control; design: scale not given: the % may be the effect or the level left
Method in brief: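 Nras-driven p53−/− mouse HCC cells in DMEM/10% FBS were incubated 24 h with or without 100 μM compound. This was done without LPS and with LPS (2.5 μg/mL) in the growth medium. Cells were washed with ice-cold HBSS and lysed in acetonitrile on ice. PGE2 in the lysates was quantified by LC-MS/MS and expressed as % of control. Mean ± SEM, n=3; one-way ANOVA/Tukey.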

[12] = Displacement of [3H]-KA from KA receptor in Sprague-Dawley rat brain synaptosomes after 60 mins by scintillation counting method; format: subcellular
[13] = tested on: Liver; test: Cmax in mouse liver at 10 mg/kg, ip administered as bolus dose by LC-MS/MS analysis; format: ADME, organism-based; design: dose 10 mg/kg, route intraperitoneal; conditions: in vivo; method in brief: as §2
[14] = organism: Mus musculus; test: (§3) Antagonist activity at NMDA receptor in Nras driven p53 deficient mouse HCC cell membranes assessed as decrease in Abcc1 to 5 protein expression levels by measuring fluorescein accumulation at 10 uM preincubated for 24 hrs followed by compound wash out and addition of fluorescein measured after 30 mins by fluorescence assay relative to control; design: scale not given: the % may be the effect or the level left
Method in brief: (§4)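 Nras p53−/− HCC cells (1 × 10⁵/well) were pretreated 24 h with or without 10 μM. They were then washed 3× in warm HBSS (choline chloride, pH 7.4) and incubated at 37 °C with probe in HBSS. Incubation was 30 min for [3H]-digoxin, 20 μM fluorescein or 10 μM sorafenib, and 5 min for [14C]-L-leucine or [14C]-D-glucose. Cells were washed ice-cold and lysed in 0.1 M NaOH. Read-out was scintillation, fluorescence or LC-MS/MS, normalized to protein.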

[15] = tested on: Liver; test: Elimination half life in mouse liver at 10 mg/kg, ip administered as bolus dose by LC-MS/MS analysis; format: ADME, organism-based; conditions: in vivo; method in brief: as §2
[16] = target: Glutamate receptor ionotropic, kainate 3 (Rattus norvegicus, UniProt P42264); test: Displacement of [3H]-KA from recombinant homomeric rat GluK3a receptor expressed in baculovirus infected Sf9 insect cell membranes by scintillation counting method
Glutamate receptor ionotropic, kainate 3, sequence (P42264 whole entry): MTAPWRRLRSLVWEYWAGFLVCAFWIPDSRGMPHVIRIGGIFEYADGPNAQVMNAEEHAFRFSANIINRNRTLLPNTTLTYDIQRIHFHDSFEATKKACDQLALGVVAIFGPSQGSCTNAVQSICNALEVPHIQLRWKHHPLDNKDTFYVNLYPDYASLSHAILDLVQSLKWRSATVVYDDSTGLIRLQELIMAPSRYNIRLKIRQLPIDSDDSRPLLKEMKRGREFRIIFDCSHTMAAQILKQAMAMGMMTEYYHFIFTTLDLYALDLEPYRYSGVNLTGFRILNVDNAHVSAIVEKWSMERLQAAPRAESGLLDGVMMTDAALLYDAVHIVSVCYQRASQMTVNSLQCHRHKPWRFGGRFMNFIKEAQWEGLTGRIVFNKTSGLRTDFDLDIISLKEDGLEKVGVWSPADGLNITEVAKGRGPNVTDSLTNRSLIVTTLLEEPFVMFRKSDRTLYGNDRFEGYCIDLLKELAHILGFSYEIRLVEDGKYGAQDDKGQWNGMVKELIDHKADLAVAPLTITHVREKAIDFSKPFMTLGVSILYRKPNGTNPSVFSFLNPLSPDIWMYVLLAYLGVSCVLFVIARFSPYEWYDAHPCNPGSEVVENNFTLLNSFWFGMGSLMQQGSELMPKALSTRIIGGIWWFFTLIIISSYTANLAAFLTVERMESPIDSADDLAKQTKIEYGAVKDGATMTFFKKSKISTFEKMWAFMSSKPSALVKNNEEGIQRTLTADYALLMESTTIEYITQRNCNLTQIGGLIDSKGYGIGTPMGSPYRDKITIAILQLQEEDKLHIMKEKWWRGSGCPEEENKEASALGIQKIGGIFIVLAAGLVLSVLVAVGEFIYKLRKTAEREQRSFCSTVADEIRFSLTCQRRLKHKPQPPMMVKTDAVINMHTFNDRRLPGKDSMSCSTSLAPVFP

[17] = organism: Mus musculus; test: as §3, with “Slc7a5” for “Abcc1 to 5”, “[14C]-L-leucine” for “fluorescein”, “5” for “30”, “scintillation counting method” for “fluorescence assay”; design: scale not given: the % may be the effect or the level left; method in brief: as §4
[18] = organism: Mus musculus; test: Antagonist activity at NMDA receptor in Nras driven p53 deficient mouse HCC cell membranes assessed as potentiation of 10 uM sorafenib-mediated antiproliferative activity by measuring cell viability at 100 uM after 72 hrs by resazurin assay (reference value: […] +/- […]%)
[19] = organism: Mus musculus; test: Antagonist activity at NMDA receptor in Nras driven p53 deficient mouse HCC cell membranes assessed as inhibition of NMDA-induced intracellular Ca2+ transients at 25 to 40 uM […] by fluo-4AM dye-based fluorescence assay
Method in brief: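 Mouse HCC cells were loaded with Fluo-4-AM (5 μM, 45 min), then washed out for 20 min in HEPES-buffered saline, pH 7.4. Ca2+ transients were evoked by 15 s applications of 150 μM NMDA via fast perfusion. This was done alone or with antagonist at 25 or […] μM, imaged at 495 nm excitation. Data were scored as % responding, mean ± SEM, n=5.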

IC50 [1]: 110 µM
Ki [1]: 24 µM
Drug uptake [2]: 5 pmol/g
Cmax [3]: 43.4 nmol/g
Activity [5]: 14%
IC50 [7]: 15 µM
Ki [7]: 4.7 µM
IC50 [8]: 29 µM
Ki [8]: 10 µM
Drug uptake [9]: 0.1 nmol/g
Tmax [10]: 30 min
Activity [11]: 48%
IC50 [12]: > 100 µM
Cmax [13]: 8.7 nmol/g
Activity [14]: 201%
beta t1/2 [15]: 36 min
Ki [16]: 131 µM
Activity [17]: 81%
SMILES: Cl.O=C(O)c1cc([C@H]2CCN[C@@H]2C(=O)O)ccc1Cl
Activity [4]: 35%
Activity [6]: Non-Toxic
Activity [18]: 24%
inhibition [19]: Active
